{
  "source": "paper PMC4245983",
  "about": "(Biochemistry, 2014)",
  "key": {"WT HscA [1]": {"tested_on": "WT HscA", "test": "Steady-state ATPase assay of WT HscA with HscB or IscU", "type": "biochemical, Escherichia coli", "settings": "for effect on ATPase activity of WT HscA: 50-fold molar excess of HscB or IscU, 25 °C, n = 3", "how_it_was_run": "(§1)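 HscB or IscU (50-fold molar excess, 50 μM) was added to 1 μM HscA variant (full-length WT or NBD construct). Reactions used HMKD buffer pH 7.3 with 1 mM ATP at 25 °C. Phosphate release was monitored continuously by EnzChek coupled assay at 360 nm, calibrated with a Pi standard curve. Three or more replicates.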"}, "HscA386 [2]": {"tested_on": "HscA386", "test": "Steady-state ATPase assay of HscA386", "type": "biochemical, Escherichia coli", "settings": "for effect on ATPase activity of HscA386: 50:1 molar ratio (50 μM HscB or IscU), 25 °C, n = 3; for effect on ATPase activity of HscA386 by linker peptide: 5–500 μM linker peptide, 1 μM HscA386, HMKD with 10% DMSO"}, "HscA389": {"tested_on": "HscA389", "test": "Steady-state ATPase assay of HscA389 with HscB or IscU", "type": "biochemical, Escherichia coli", "settings": "50:1 molar ratio (50 μM HscB or IscU), 25 °C, n = 3", "how_it_was_run": "as §1"}, "HscA395": {"tested_on": "HscA395", "test": "Steady-state ATPase assay of HscA395 with HscB or IscU", "type": "biochemical, Escherichia coli", "settings": "50:1 molar ratio (50 μM HscB or IscU), 25 °C, n = 3", "how_it_was_run": "as §1"}, "WT HscA [3]": {"tested_on": "WT HscA", "settings": "J-domain interactions; cited from earlier work"}, "IscU": {"tested_on": "IscU", "settings": "cited from earlier work"}, "HscA386 [4]": {"tested_on": "HscA386", "test": "2D 1H-15N TROSY-HSQC linker peptide binding to HscA386", "design": "species or system Escherichia coli", "settings": "0.2 mM [U-15N]HscA386, 3 mM linker peptide (15-fold molar excess), TED buffer, 900 MHz"}, "[5]": {"test": "Solubility of linker peptide", "type": "physicochemical", "settings": "TED buffer pH 7.5 without DMSO, upper limit concentration of 3 mM"}, "HscA386(T212V)": {"tested_on": "HscA386(T212V)", "test": "2D 1H-15N TROSY-HSQC nucleotide binding to HscA386", "design": "species or system Escherichia coli", "settings": "TED buffer lacking Mg2+, pH 7.5, 10 mM ATP", "how_it_was_run": "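0.3 mM [U-15N]-labelled NBD construct (expressed in Rosetta Blue DE3 in M9 medium with 1 g/L 15NH4Cl, 0.4 mM IPTG, 4 h). Solvent was TED buffer with 7% D2O and 0.02% sodium azide. 2D 1H–15N TROSY-HSQC spectra were taken without nucleotide and with 10 mM ATP at 25 °C, 800 MHz, and compared.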"}, "HscA [6]": {"tested_on": "HscA", "test": "ATPase activity as a function of ATP concentration", "type": "biochemical, Escherichia coli", "settings": "for Vmax from Michaelis-Menten fit: 2–1000 μM ATP, 1 μM HscA, HMKD pH 7.3, 25 °C, n = 3; for apparent ATP binding affinity, comparison of HscA386 and HscA395: from Km comparison", "how_it_was_run": "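NBD constructs (stop codons at residue 387 or 396; DEAE then Superdex 75 purification) were used at 1 μM in HMKD (50 mM HEPES pH 7.3, 150 mM KCl, 10 mM MgCl2, 1 mM DTT), 25 °C. ATP was 2, 4, 10, 40, 100 and 1000 μM. Pi release was monitored continuously by EnzChek coupled assay at 360 nm against a Pi standard curve. Means of three replicates were fit by nonlinear Michaelis–Menten regression for Km and Vmax.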"}, "HscA [7]": {"tested_on": "HscA", "test": "Steady-state ATPase assay of HscA variants", "type": "biochemical, Escherichia coli", "settings": "for fold increase in ATPase activity vs HscA386 / fold increase in ATPase activity vs WT HscA: 1 μM HscA, 1 mM ATP, HMKD pH 7.3, 25 °C; for fold increase in ATPase activity vs HscA386: relative to HscA386; for fold increase in ATPase activity vs WT HscA: relative to WT HscA", "how_it_was_run": "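Steady-state hydrolysis at 25 °C in HMKD (50 mM HEPES pH 7.3, 150 mM KCl, 10 mM MgCl2, 1 mM DTT) with 1 μM HscA variant and 1 mM ATP. Pi release was followed continuously by EnzChek enzyme-coupled assay at 360 nm and converted via a Pi standard curve to min–1. Three or more replicates. Linker peptide was dissolved in HMKD with 10% DMSO and added at 5–500 μM final.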"}, "[8]": {"test": "Differential scanning fluorimetry", "type": "physicochemical", "settings": "relative to HscA386", "how_it_was_run": "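2 μM protein in 5 mM HEPES pH 7.3, 10 mM MgCl2, 10 mM KCl with 10 μM SYPRO orange, in triplicate. Heated 15–99 °C in a real-time PCR instrument; excitation 492 nm, emission 610 nm. Tm was taken where the first derivative of fluorescence reached its minimum.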"}},
  "note": "“Also recorded” adds a separate entry of the source.",
  "data": [
    {"compound": "HscB: Hsp40-type cochaperone of HscA", "values": [
      {"measurement": "fold increase in ATPase activity of WT HscA", "setting": "WT HscA [1]; 1 μM WT HscA with 50 μM HscB", "result": 8, "unit": "factor"},
      {"measurement": "effect on ATPase activity of WT HscA", "setting": "WT HscA [1]", "result": "enhanced"},
      {"measurement": "effect on ATPase activity of HscA386", "setting": "HscA386 [2]", "result": "not affected; also recorded: did not elicit any stimulation of ATPase activity; also recorded: neither the isolated NBD (HscA386) nor the NBD with a full interdomain liker (HscA395) was receptive to ATPase stimulation"},
      {"measurement": "effect on ATPase activity of HscA389", "setting": "HscA389", "result": "not affected; also recorded: did not elicit any stimulation of ATPase activity"},
      {"measurement": "effect on ATPase activity of HscA395", "setting": "HscA395", "result": "not affected; also recorded: did not elicit any stimulation of ATPase activity; also recorded: neither the isolated NBD (HscA386) nor the NBD with a full interdomain liker (HscA395) was receptive to ATPase stimulation"},
      {"measurement": "HscB-mediated activation of full-length HscA ATPase activity", "setting": "WT HscA [3]", "result": "sensitive to HscB-mediated activation of ATPase activity"},
      {"measurement": "preferential binding to conformational state of IscU", "setting": "IscU", "result": "binds preferentially to the S-state"}
    ]},
    {"compound": "LLLDVIPLS [linker peptide]", "values": [
      {"measurement": "effect on ATPase activity of HscA386 by linker peptide", "setting": "HscA386 [2]", "result": "A concentration dependence was observed"},
      {"measurement": "effect on ATPase activity of HscA386 by linker peptide", "setting": "HscA386 [2]; listed as synthetic peptide", "result": "stimulated its ATPase activity"},
      {"measurement": "binding of linker peptide to HscA386 (chemical shift perturbation)", "setting": "HscA386 [4]", "result": "widespread chemical shift perturbations, including distinct broadening of some signals; also recorded: relatively weaker binding interactions; also recorded: weakly binding"},
      {"measurement": "binding of linker peptide to HscA386 (chemical shift perturbation)", "setting": "HscA386 [4]; listed as synthetic peptide", "result": "widespread NMR chemical shift perturbations indicative of a binding interaction"},
      {"measurement": "solubility of linker peptide in TED buffer", "setting": "[5]", "result": "partially dissolved"}
    ]},
    {"compound": "Nc1ncnc2c1ncn2[C@@H]1O[C@H](COP(=O)(O)OP(=O)(O)OP(=O)(O)O)[C@@H](O)[C@H]1O", "note": "[ATP]", "values": [
      {"measurement": "ATP binding in the absence of Mg2+ (TROSY-HSQC)", "setting": "HscA386(T212V)", "result": "nearly superimposable"}
    ]},
    {"compound": "IscU: scaffold protein, substrate of HscA", "values": [
      {"measurement": "effect on ATPase activity of WT HscA", "setting": "WT HscA [1]", "result": "enhanced"},
      {"measurement": "effect on ATPase activity of HscA386", "setting": "HscA386 [2]", "result": "no effect on the ATPase activities of any of the NBD variants; also recorded: not affected"},
      {"measurement": "effect on ATPase activity of HscA389", "setting": "HscA389", "result": "no effect on the ATPase activities of any of the NBD variants; also recorded: not affected"},
      {"measurement": "effect on ATPase activity of HscA395", "setting": "HscA395", "result": "no effect on the ATPase activities of any of the NBD variants; also recorded: not affected"}
    ]},
    {"compound": "HscA386: isolated nucleotide-binding domain (NBD) of HscA", "values": [
      {"measurement": "Vmax from Michaelis-Menten fit", "setting": "HscA [6]", "result": "0.039 ± 0.001", "unit": "min^–1"},
      {"measurement": "apparent ATP binding affinity, comparison of HscA386 and HscA395", "setting": "HscA [6]", "result": "equivalent; also recorded: identical within experimental error"}
    ]},
    {"compound": "HscA395: NBD of HscA containing the full-length (nine-amino acid) linker peptide", "values": [
      {"measurement": "fold increase in ATPase activity vs HscA386", "setting": "HscA [7]", "result": 13, "unit": "fold"},
      {"measurement": "fold increase in ATPase activity vs WT HscA", "setting": "HscA [7]", "result": 17, "unit": "fold"},
      {"measurement": "fold faster ATP hydrolysis than HscA386 in the presence of linker peptide", "setting": "HscA [7]; relative to HscA386 + 500 μM linker peptide", "result": 3, "unit": "fold"},
      {"measurement": "Vmax from Michaelis-Menten fit", "setting": "HscA [6]", "result": "0.446 ± 0.016", "unit": "min^–1"},
      {"measurement": "apparent ATP binding affinity, comparison of HscA386 and HscA395", "setting": "HscA [6]", "result": "equivalent; also recorded: identical within experimental error"},
      {"measurement": "basal thermostability vs HscA386", "setting": "[8]", "result": "higher than those of HscA386; also recorded: increases basal thermostability in comparison to that of HscA386"}
    ]},
    {"compound": "HscA389: NBD of HscA containing a short (three-amino acid) linker peptide, LLL motif", "values": [
      {"measurement": "fold increase in ATPase activity vs HscA386", "setting": "HscA [7]", "result": 7, "unit": "fold"},
      {"measurement": "fold increase in ATPase activity vs WT HscA", "setting": "HscA [7]", "result": 9, "unit": "fold"}
    ]}
  ]
}
